Converted amounts (≈) assume the structure as drawn. “Also recorded” adds a separate entry of the source. Like-named read-outs stand apart in the source and are kept apart here.
Experiments:
[1] = molecular target: rat intestinal α-glucosidase; assay: Inhibition of rat alpha-glucosidase activity; type: biochemical; details: for IC50 Rat α-glucosidase: 1 mM PNPG substrate, triplicate; for % inhibition of rat α-glucosidase: at 1.25 mg/ml
[2] = molecular target: yeast α-glucosidase (Saccharomyces cerevisiae, UniProt P53341); assay: Inhibition of yeast alpha-glucosidase activity; type: biochemical
Chain of yeast α-glucosidase (P53341 whole entry): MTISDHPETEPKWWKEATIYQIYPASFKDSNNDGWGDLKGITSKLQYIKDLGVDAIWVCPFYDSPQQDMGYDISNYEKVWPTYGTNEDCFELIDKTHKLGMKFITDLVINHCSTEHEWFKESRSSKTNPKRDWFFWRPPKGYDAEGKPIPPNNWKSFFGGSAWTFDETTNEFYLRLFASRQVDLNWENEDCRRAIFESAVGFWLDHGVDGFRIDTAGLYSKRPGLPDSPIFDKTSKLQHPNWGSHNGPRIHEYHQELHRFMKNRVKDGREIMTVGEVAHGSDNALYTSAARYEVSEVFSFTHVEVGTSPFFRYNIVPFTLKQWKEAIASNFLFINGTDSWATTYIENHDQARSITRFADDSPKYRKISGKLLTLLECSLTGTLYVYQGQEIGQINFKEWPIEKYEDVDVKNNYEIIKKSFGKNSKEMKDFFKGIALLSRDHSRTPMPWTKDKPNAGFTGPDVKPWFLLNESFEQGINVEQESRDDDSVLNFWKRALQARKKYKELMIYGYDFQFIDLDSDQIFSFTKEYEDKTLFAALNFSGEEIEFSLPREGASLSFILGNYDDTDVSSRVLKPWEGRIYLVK

[3] = molecular target: T1, porcine pancreatic α-amylase (Sus scrofa, UniProt P00690); assay: Inhibition of pancreatic alpha-amylase activity; type: biochemical
T1 sequence (P00690 16-511): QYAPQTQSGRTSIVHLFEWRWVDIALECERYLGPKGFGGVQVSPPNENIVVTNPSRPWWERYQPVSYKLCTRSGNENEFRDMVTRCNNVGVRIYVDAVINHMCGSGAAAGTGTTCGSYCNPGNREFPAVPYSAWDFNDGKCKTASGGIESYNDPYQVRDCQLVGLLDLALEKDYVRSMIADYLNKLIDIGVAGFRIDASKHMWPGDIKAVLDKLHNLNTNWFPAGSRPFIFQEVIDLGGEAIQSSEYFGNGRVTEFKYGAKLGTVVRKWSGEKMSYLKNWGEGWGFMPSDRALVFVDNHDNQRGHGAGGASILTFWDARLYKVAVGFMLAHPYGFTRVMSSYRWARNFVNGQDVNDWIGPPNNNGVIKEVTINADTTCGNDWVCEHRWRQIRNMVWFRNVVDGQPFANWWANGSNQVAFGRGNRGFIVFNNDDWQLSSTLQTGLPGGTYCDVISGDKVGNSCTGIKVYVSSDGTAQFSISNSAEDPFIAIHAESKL

[4] = tested on: SW 620 colon adenocarcinoma cells; assay: MTT assay, SW 620; type: cell-based; details: Homo sapiens, SW-620, 48 h, read-out: IC50 SW620
Summary of the method: (§1)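 Cells grown in RPMI 1640 with 5% fetal calf serum at 37°C, 5% CO2. Seeded 5,000 cells per well, 24 h, then test compound in DMSO added (vehicle DMSO, or water for the reference drug), 48 h at 37°C. MTT solution (5 mg/ml) added for 4 h, medium removed, formazan dissolved in DMSO plus 0.1 mol/l glycine, A540 read. Run in quadruplicate.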

[5] = molecular target: α-glucosidase; details: cited from earlier work
[6] = tested on: Hep-G2 liver hepatoblastoma cells; assay: MTT assay, Hep-G2; type: cell-based; details: Homo sapiens, HepG2, 48 h, read-out: IC50 Hep-G2
Summary of the method: as §1

[7] = tested on: Kato-III gastric carcinoma cells; assay: MTT assay, Kato-III; type: cell-based; details: Homo sapiens, 48 h, read-out: IC50 Kato-III
Summary of the method: as §1

[8] = molecular target: α-amylase; details: cited from earlier work
[9] = tested on: WI-38 VA-13 subline 2RA lung fibroblast cells; assay: MTT assay, normal lung fibroblast; type: cell-based, human
Summary of the method: as §1

[10] = tested on: Chago K-1 bronchogenic carcinoma cells; assay: MTT assay, Chago K-1; type: cell-based; details: Homo sapiens, ChaGo-K-1, 48 h, read-out: IC50 Chago-K1
Summary of the method: as §1

[11] = tested on: CCD-986SK skin fibroblast cells; assay: MTT assay, normal skin fibroblast; type: cell-based, human
Summary of the method: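 Culture medium was Dulbecco's modified Eagle's medium, 37°C, 5% CO2. Cells were seeded at 5,000 per well for 24 h and exposed to test compound in DMSO for 48 h at 37°C. MTT (5 mg/ml solution) was added for 4 h, medium was removed, formazan was dissolved in DMSO with 0.1 mol/l glycine, and A540 was read. Run in quadruplicate.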

[12] = tested on: all tested cancer cell lines (BT474, Chago K-1, Hep-G2, Kato-III, SW 620); assay: MTT assay, all tested cancer cell lines together; type: cell-based, human
Summary of the method: as §1

[13] = tested on: BT474 ductal carcinoma cells; assay: MTT assay, BT474; type: cell-based; details: Homo sapiens, BT-474, 48 h, read-out: IC50 BT474
Summary of the method: as §1

[14] = read-out: % inhibition of pancreatic α-amylase

C[C@H]1O[C@H](O[C@H]2[C@H](O)[C@@H](O)[C@@H](O[C@H]3[C@H](O)[C@@H](O)C(O)O[C@@H]3CO)O[C@@H]2CO)[C@H](O)[C@@H](O)[C@@H]1N[C@H]1C=C(CO)[C@@H](O)[C@H](O)[C@H]1O (some centres unmarked) [Acarbose]
IC50 Rat α-glucosidase [1]: 449.3 mg/L (≈ 696 µM) | % inhibition of rat α-glucosidase [1]: 58.7% | % inhibition of yeast α-glucosidase ([2]; at 40 mg/ml): 73.9% | inhibition at 156 µg/mL [3, 14]: 73.9%

O=c1c2cc(O)c(O)cc2oc2cc(O)c([C@@H]3O[C@H](CO)[C@@H](O)[C@H](O)[C@H]3O)c(O)c12 [Mangiferin, 1,3,6,7-Tetrahydroxyxanthone C2-ß-D-glucoside]
IC50 [4]: > 200 mg/L | IC50 α-glucosidase [5]: 41.88 mg/L (≈ 99.2 µM) | IC50 [6]: > 200 mg/L | IC50 Rat α-glucosidase [1]: 433.3 mg/L (≈ 1030 µM) | IC50 Rat α-glucosidase ([1]; listed as mangiferin): 430 mg/L (≈ 1020 µM) | % inhibition of rat α-glucosidase [1]: 92.6% | IC50 [7]: > 200 mg/L | IC50 α-amylase [8]: 74.35 mg/L (≈ 176 µM) | IC50 ([9]; Homo sapiens, WI-38 VA13, 48 h, read-out: IC50 Wi-38): > 200 mg/L | effect on survival of lung fibroblast normal cell line ([9]; at high dose, MTT): tended to increase the survival | inhibition at 2500 µg/mL ([2]; read-out: % inhibition of yeast α-glucosidase): 93.3% | IC50 [10]: > 200 mg/L | IC50 ([11]; Homo sapiens, CCD-986Sk, 48 h, read-out: IC50 CCD): > 200 mg/L | effect on % survival of skin fibroblast normal cell line ([11]; MTT, listed as mangiferin): tended to increase the survival; also recorded: increased % survival of skin fibroblast | IC50 [3]: 2480 µM | inhibition at 5000 µg/mL [3, 14]: 95.6% | effect on % survival of tested cancer cells [12]: did not significantly affect % survival | effect on % survival of tested cancer cells ([12]; listed as mangiferin): did not show significantly toxicity | IC50 [13]: > 200 mg/L
